Experimental data taken from ChEMBL document CHEMBL1132436 (J Med Chem, 1999).
Residues, ends and D or L forms follow the SMILES beside them.

Key:
[1] = species: Homo sapiens; assay: (§1) Ability of Compound (Agonist) to contract isolated human umbilical vein in presence of inhibitor.; format: functional
[2] = species: Homo sapiens; assay: Ability of Compound (Agonist) to contract isolated human umbilical vein in absence of inhibitor.; format: functional
[3] = molecular target: T1, B2 bradykinin receptor (Homo sapiens, UniProt P30411); assay: Binding affinity towards human cloned Bradykinin receptor B2 expressed in CHO cells by [3H]bradykinin displacement.; format: cell-based
T1 sequence (P30411 whole entry): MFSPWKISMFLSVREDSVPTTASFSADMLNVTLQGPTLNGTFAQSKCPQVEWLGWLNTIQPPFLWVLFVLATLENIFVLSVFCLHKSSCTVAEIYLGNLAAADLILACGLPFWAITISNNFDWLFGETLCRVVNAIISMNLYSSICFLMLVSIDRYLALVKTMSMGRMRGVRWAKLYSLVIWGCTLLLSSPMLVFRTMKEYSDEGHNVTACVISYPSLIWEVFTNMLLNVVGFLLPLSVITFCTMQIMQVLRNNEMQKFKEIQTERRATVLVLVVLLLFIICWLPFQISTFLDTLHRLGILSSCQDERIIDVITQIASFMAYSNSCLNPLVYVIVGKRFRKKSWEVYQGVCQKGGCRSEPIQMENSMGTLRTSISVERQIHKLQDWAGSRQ
In short: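 Membranes from stably transfected CHO cells, scraped into 20 mM TES (pH 6.8) with 1 mM 1,10-phenanthroline, 140 μg/mL bacitracin and 0.1% BSA, then pelleted at 40000g for 15 min. Filtered through PEI-soaked GF/B filters and counted by scintillation. Means of ≥3 experiments in duplicate.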

[4] = species: Homo sapiens; assay: as §1; format: functional, organism-based; details: read-out: pA2 (converted)

COc1ccc(C[C@@H](CN[C@@H](CCCN=C(N)N)C(=O)O)NC(=O)[C@@H]2CCCN2C(=O)[C@H](CO)NC(=O)[C@H](Cc2cccs2)NC(=O)CNC(=O)[C@@H]2C[C@@H](O)CN2C(=O)[C@@H]2CCCN2C(=O)[C@@H](N)CCCN=C(N)N)cc1 (HELM PEPTIDE1{R.P.[Hyp].G.[O=C([C@H](Cc1cccs1)N[*:1])[*:2]].S.P.[COc1ccc(C[C@@H](CN[C@@H](CCCN=C(N)N)C(=O)O)N[*:1])cc1]}$$$$V2.0)
pD2 [1]: 7.1 | pD2 [2]: 6.9

N=C(N)NCCC[C@@H](N)C(=O)N[C@@H](CCCNC(=N)N)C(=O)N1CCC[C@H]1C(=O)N1CC(O)C[C@H]1C(=O)NCC(=O)N[C@@H](Cc1cccs1)C(=O)N[C@@H](CO)C(=O)N[C@H]1CCN(CC(=O)N[C@@H](CCCNC(=N)N)C(=O)O)C1=O (some centres not stated)
Ki [3]: 1030 nM

NC(N)=NCCC[C@@H](N)C(=O)N[C@@H](CCCN=C(N)N)C(=O)N1CCC[C@H]1C(=O)N1C[C@H](O)C[C@H]1C(=O)NCC(=O)N[C@@H](Cc1cccs1)C(=O)N[C@@H](CO)C(=O)NC1N=C(c2ccccc2)c2ccccc2N(CC(=O)N[C@@H](CCCN=C(N)N)C(=O)O)C1=O (stereo in doubt; 35)
Ki ([3]; cho): 1040 nM

N=C(N)NCCC[C@H](NC(=O)CN1C(=O)[C@H](NC(=O)[C@H](CO)NC(=O)[C@H](Cc2cccs2)NC(=O)CNC(=O)[C@@H]2C[C@@H](O)CN2C(=O)[C@@H]2CCCN2C(=O)[C@H](CCCNC(=N)N)NC(=O)[C@@H](N)CCCCN)CSc2ccccc21)C(=O)O [listing 1 of 2 here]
Ki [3]: 0.07 nM

NC(N)=NCCC[C@@H](N)C(=O)N[C@@H](CCCN=C(N)N)C(=O)N1CCC[C@H]1C(=O)N1CC(O)C[C@H]1C(=O)NCC(=O)N[C@@H](Cc1cccs1)C(=O)N[C@@H](CO)C(=O)N[C@@H]1CCCCN(CC(=O)N[C@@H](CCCN=C(N)N)C(=O)O)C1=O (some centres not stated)
Ki [3]: 770 nM

N=C(N)NCCC[C@@H](N)C(=O)N[C@@H](CCCNC(=N)N)C(=O)N1CCC[C@H]1C(=O)N1CC(O)C[C@H]1C(=O)NCC(=O)N[C@@H](Cc1cccs1)C(=O)N[C@@H](CO)C(=O)N[C@@H]1CCN(CC(=O)N[C@@H](CCCNC(=N)N)C(=O)O)C1=O (some centres not stated)
Ki [3]: 4900 nM

NC(N)=NCCC[C@@H](N)C(=O)N[C@@H](CCCN=C(N)N)C(=O)N1CCC[C@H]1C(=O)N1CC(O)C[C@H]1C(=O)NCC(=O)N[C@@H](Cc1cccs1)C(=O)N[C@@H](CO)C(=O)N[C@@H]1CCc2cccc3c2N(C1=O)[C@@H](C(=O)N[C@H](CCCN=C(N)N)C(=O)O)C3 (some centres not stated)
Ki ([3]; cho): 140 nM

N=C(N)NCCC[C@@H](N)C(=O)N[C@@H](CCCNC(=N)N)C(=O)N1CCC[C@H]1C(=O)N1C[C@H](O)C[C@H]1C(=O)NCC(=O)N[C@@H](Cc1cccs1)C(=O)N[C@@H](CO)C(=O)N1Cc2ccccc2C[C@@H]1C(=O)N1[C@H](C(=O)N[C@@H](CCCNC(=N)N)C(=O)O)C[C@@H]2CCCC[C@@H]21 [ICATIBANT]
Kb [4]: 6.31 nM

N=C(N)NCCC[C@@H](N)C(=O)N[C@@H](CCCNC(=N)N)C(=O)N1CCC[C@H]1C(=O)N1C[C@H](O)C[C@H]1C(=O)NCC(=O)N[C@@H](Cc1cccs1)C(=O)N[C@@H](CO)C(=O)N[C@@H]1COc2ccccc2N(CC(=O)N[C@@H](CCCNC(=N)N)C(=O)O)C1=O [listing 1 of 2 here]
Ki [3]: 2.5 nM

H-RPPGFSPFR-OH [BRADYKININ]
pD2 [1]: 7.9 | pD2 [2]: 7.4

NC(N)=NCCC[C@@H](N)C(=O)N[C@@H](CCCN=C(N)N)C(=O)N1CCC[C@H]1C(=O)N1CC(O)C[C@H]1C(=O)NCC(=O)N[C@@H](Cc1cccs1)C(=O)N[C@@H](CO)C(=O)N[C@]1(Cc2ccccc2)C(=O)C(Cc2ccccc2)N(CC(=O)N[C@@H](CCCN=C(N)N)C(=O)O)C1=O (some centres not stated)
Ki [3]: 14 nM

NC(N)=NCCC[C@@H](N)C(=O)N[C@@H](CCCN=C(N)N)C(=O)N1CCC[C@H]1C(=O)N1C[C@H](O)C[C@H]1C(=O)NCC(=O)N[C@@H](Cc1cccs1)C(=O)N[C@@H](CO)C(=O)NC1N=C(c2ccccc2)c2ccccc2N(CC(=O)N[C@@H](CCCN=C(N)N)C(=O)O)C1=O (stereo in doubt; 34)
Ki ([3]; cho): 86 nM

N=C(N)NCCC[C@H](NC(=O)CN1C(=O)[C@H](NC(=O)[C@H](CO)NC(=O)[C@H](Cc2cccs2)NC(=O)CNC(=O)[C@@H]2C[C@@H](O)CN2C(=O)[C@@H]2CCCN2C(=O)[C@H](CCCNC(=N)N)NC(=O)[C@@H](N)CCCCN)CSc2ccccc21)C(=O)O [listing 2 of 2 here]
pD2 [1]: 7.1 | pD2 [2]: 7

N=C(N)NCCC[C@@H](N)C(=O)N[C@@H](CCCNC(=N)N)C(=O)N1CCC[C@H]1C(=O)N1C[C@H](O)C[C@H]1C(=O)NCC(=O)N[C@@H](Cc1cccs1)C(=O)N[C@@H](CO)C(=O)N[C@@H]1COc2ccccc2N(CC(=O)N[C@@H](CCCNC(=N)N)C(=O)O)C1=O [listing 2 of 2 here]
pD2 [2]: 5.1

N=C(N)NCCC[C@@H](N)C(=O)N[C@@H](CCCNC(=N)N)C(=O)N1CCC[C@H]1C(=O)N1CC(O)C[C@H]1C(=O)NCC(=O)N[C@@H](Cc1cccs1)C(=O)N[C@@H](CO)C(=O)N[C@H]1CCCCN(CC(=O)N[C@@H](CCCNC(=N)N)C(=O)O)C1=O (some centres not stated)
Ki [3]: 520 nM

NC(N)=NCCC[C@@H](N)C(=O)N[C@@H](CCCN=C(N)N)C(=O)N1CCC[C@H]1C(=O)N1CC(O)C[C@H]1C(=O)NCC(=O)N[C@@H](Cc1cccs1)C(=O)N[C@@H](CO)C(=O)N[C@H]1CCc2cccc3c2N(C1=O)[C@@H](C(=O)N[C@H](CCCN=C(N)N)C(=O)O)C3 (some centres not stated)
Ki ([3]; cho): 160 nM

Cc1ccc2c(c1)SC[C@@H](NC(=O)[C@H](CO)NC(=O)[C@H](Cc1cccs1)NC(=O)CNC(=O)[C@@H]1C[C@@H](O)CN1C(=O)[C@@H]1CCCN1C(=O)[C@H](CCCNC(=N)N)NC(=O)[C@H](N)CCCNC(=N)N)C(=O)N2CC(=O)N[C@@H](CCCNC(=N)N)C(=O)O [listing 1 of 2 here]
Ki [3]: 6 nM

N=C(N)NCCC[C@@H](N)C(=O)N[C@@H](CCCNC(=N)N)C(=O)N1CCC[C@H]1C(=O)N1C[C@H](O)C[C@H]1C(=O)NCC(=O)N[C@@H](Cc1cccs1)C(=O)N[C@@H](CO)C(=O)N[C@@H]1CSc2ccccc2N(CC(=O)N[C@@H](CCCNC(=N)N)C(=O)O)C1=O [listing 1 of 2 here]
Ki [3]: 0.7 nM

NC(N)=NCCC[C@@H](N)C(=O)N[C@@H](CCCN=C(N)N)C(=O)N1CCC[C@H]1C(=O)N1CC(O)C[C@H]1C(=O)NCC(=O)N[C@@H](Cc1cccs1)C(=O)N[C@@H](CO)C(=O)N[C@@H]1CCN([C@@H](Cc2ccccc2)C(=O)N[C@@H](CCCN=C(N)N)C(=O)O)C1=O (some centres not stated)
Ki [3]: 2070 nM

Cc1ccc2c(c1)SC[C@@H](NC(=O)[C@H](CO)NC(=O)[C@H](Cc1cccs1)NC(=O)CNC(=O)[C@@H]1C[C@@H](O)CN1C(=O)[C@@H]1CCCN1C(=O)[C@H](CCCNC(=N)N)NC(=O)[C@H](N)CCCNC(=N)N)C(=O)N2CC(=O)N[C@@H](CCCNC(=N)N)C(=O)O [listing 2 of 2 here]
pD2 [1]: 7.4 | pD2 [2]: 7.3

N=C(N)NCCC[C@@H](N)C(=O)N[C@@H](CCCNC(=N)N)C(=O)N1CCC[C@H]1C(=O)N1C[C@H](O)C[C@H]1C(=O)NCC(=O)N[C@@H](Cc1cccs1)C(=O)N[C@@H](CO)C(=O)N[C@@H]1CSc2ccccc2N(CC(=O)N[C@@H](CCCNC(=N)N)C(=O)O)C1=O [listing 2 of 2 here]
pD2 [1]: 6.8 | pD2 [2]: 6.7

N=C(N)NCCC[C@@H](N)C(=O)N[C@@H](CCCNC(=N)N)C(=O)N1CCC[C@H]1C(=O)N1CC(O)C[C@H]1C(=O)NCC(=O)N[C@@H](Cc1cccs1)C(=O)N[C@@H](CO)C(=O)N[C@H]1CCCN(CC(=O)N[C@@H](CCCNC(=N)N)C(=O)O)C1=O (some centres not stated)
Ki [3]: 18600 nM
